The term IC50 denotes the concentration at which inhibition is half-maximal. Low values mean greater potency, high ones weaker potency.

Calls of active or inactive are those of the source. The calls are words filed in the database; no cut-off is given here.

The values that follow come from ChEMBL document CHEMBL4265907, “Design, synthesis and pharmacological evaluation of N4,N6-disubstituted pyrimidine-4,6-diamine derivatives as potent EGFR inhibitors in non-small cell lung cancer” (Eur J Med Chem, 2018).

Experiment [1] has as its system NCI-H1975. The experiment is described as follows: Induction of apoptosis in human NCI-H1975 cells assessed as necrotic cells at 1000 nM after 48 hrs by Annexin V-FITC/PI staining based flow cytometry (reference value: 2.31%). The class given is functional.
In experiment [2] the test system is HCC827. Kind of experiment: Induction of apoptosis in human HCC827 cells assessed as late apoptotic cells at 1000 nM after 48 hrs by Annexin V-FITC/PI staining based flow cytometry (reference value: 1.15%). The class given is functional. For orientation: In flow cytometry, cells or beads pass a laser one at a time.
The subject of experiment [3] is NCI-H1975. Kind of experiment: Antiproliferative activity against human NCI-H1975 cells after 72 hrs by MTT assay. As to conditions: NCI-H1975, 72 h. The class given is functional, cell-based. In outline:
(§1)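 Cells seeded at 3000/well in growth medium with 10% FBS and left overnight. Treated in triplicate for 72 h at nine concentrations (0.458 to 30,000 nM), with DMSO-only controls. MTT (5 mg/mL) added for the last 4 h, formazan dissolved in DMSO, absorbance read at 490 nm. IC50 from non-linear sigmoidal dose-response fit.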

For experiment [4], the system named is HCC827. Kind of experiment: Induction of apoptosis in human HCC827 cells assessed as early apoptotic cells at 1000 nM after 48 hrs by Annexin V-FITC/PI staining based flow cytometry (reference value: 2.83%). The class given is functional.
Experiment [5] concerns HCC827. The experiment is described as follows: Induction of apoptosis in human HCC827 cells assessed as viable cells at 1000 nM after 48 hrs by Annexin V-FITC/PI staining based flow cytometry (reference value: 94.6%). As to conditions: HCC827, 48 h, read-out: Activity. Type of experiment: functional.
The subject of experiment [6] is NCI-H1975. Kind of experiment: Induction of apoptosis in human NCI-H1975 cells assessed as late apoptotic cells at 1000 nM after 48 hrs by Annexin V-FITC/PI staining based flow cytometry (reference value: 1.91%). Type of experiment: functional.
Experiment [7] concerns NCI-H3255. Kind of experiment: Induction of apoptosis in human H3255 cells assessed as viable cells at 1000 nM after 48 hrs by Annexin V-FITC/PI staining based flow cytometry (reference value: 87.9%). The following applies: NCI-H3255, 48 h, read-out: Activity. Type of experiment: functional.
Experiment [8] has as its system HCC827. Kind of experiment: Induction of apoptosis in human HCC827 cells assessed as necrotic cells at 1000 nM after 48 hrs by Annexin V-FITC/PI staining based flow cytometry (reference value: 1.41%). The class given is functional.
Experiment [9] concerns A-431. Kind of experiment: Antiproliferative activity against human A431 cells after 72 hrs by MTT assay. The class given is functional, cell-based. As to conditions: A-431, 72 h. In outline:
as §1
In general terms: Formazan colour is commonly taken as a measure of viable cells.

Experiment [10] concerns NCI-H3255. The experiment is described as follows: Induction of apoptosis in human H3255 cells assessed as necrotic cells at 1000 nM after 48 hrs by Annexin V-FITC/PI staining based flow cytometry (reference value: 7.06%). The class given is functional.
Experiment [11] concerns NCI-H1975. The experiment is described as follows: Induction of apoptosis in human NCI-H1975 cells assessed as viable cells at 1000 nM after 48 hrs by Annexin V-FITC/PI staining based flow cytometry (reference value: 93.7%). Type of experiment: functional. The following applies: NCI-H1975, 48 h, read-out: Activity.
The test system of experiment [12] is HCC827. The experiment is described as follows: Antiproliferative activity against human HCC827 cells after 72 hrs by MTT assay. The class given is functional, cell-based. The following applies: HCC827, 72 h. An outline of the steps: as §1
Experiment [13] deals with NCI-H3255. Kind of experiment: Induction of apoptosis in human H3255 cells assessed as early apoptotic cells at 1000 nM after 48 hrs by Annexin V-FITC/PI staining based flow cytometry (reference value: 3.22%). The class given is functional.
Experiment [14] has as its system NCI-H3255. The experiment is described as follows: Antiproliferative activity against human H3255 cells after 72 hrs by MTT assay. Type of experiment: functional, cell-based. As to conditions: NCI-H3255, 72 h. An outline of the steps: as §1
Experiment [15] deals with NCI-H1975. The experiment is described as follows: Induction of apoptosis in human NCI-H1975 cells assessed as early apoptotic cells at 1000 nM after 48 hrs by Annexin V-FITC/PI staining based flow cytometry (reference value: 2.07%). Type of experiment: functional.
In the next experiment the test system is BEAS-2B. Kind of experiment: Cytotoxicity against human BEAS2B cells after 72 hrs by MTT assay. The class given is cell-based. An outline of the steps:
as §1

Another experiment relates to PC-9. Kind of experiment: Antiproliferative activity against human PC9 cells after 72 hrs by MTT assay. Type of experiment: functional, cell-based. As to conditions: PC-9, 72 h. In outline:
as §1

Experiment [16] deals with NCI-H3255. The experiment is described as follows: Induction of apoptosis in human H3255 cells assessed as late apoptotic cells at 1000 nM after 48 hrs by Annexin V-FITC/PI staining based flow cytometry (reference value: 1.77%). Type of experiment: functional.
Experiment [17] relates to A-431. The experiment is described as follows: Induction of apoptosis in human A431 cells assessed as late apoptotic cells at 1000 nM after 48 hrs by Annexin V-FITC/PI staining based flow cytometry (reference value: 2.11%). Type of experiment: functional.
The subject of experiment [18] is NCI-H1975. The experiment is described as follows: Cell cycle arrest in human NCI-H1975 cells assessed as accumulation at G2/M phase at 500 nM after 24 hrs by propidium iodide staining based flow cytometry. Type of experiment: functional. An outline of the steps:
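H1975 cells (2×10^5) seeded in 6-well plates overnight, then given fresh growth medium with drug (50–500 nM range; reference drug 500 nM) or 1‰ DMSO control for 24 h; cells collected with medium, washed in cold PBS, fixed in 70% cold ethanol at –20 °C overnight, stained with PI/RNase buffer, analysed by flow cytometry; triplicates, mean ± SEM.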

The test system of experiment [19] is A-431. Kind of experiment: Induction of apoptosis in human A431 cells assessed as early apoptotic cells at 1000 nM after 48 hrs by Annexin V-FITC/PI staining based flow cytometry (reference value: 3.40%). The class given is functional.
Experiment [20] relates to A-431. The experiment is described as follows: Induction of apoptosis in human A431 cells assessed as necrotic cells at 1000 nM after 48 hrs by Annexin V-FITC/PI staining based flow cytometry (reference value: 4.16%). Type of experiment: functional.
The test system of experiment [21] is A-431. The experiment is described as follows: Induction of apoptosis in human A431 cells assessed as viable cells at 1000 nM after 48 hrs by Annexin V-FITC/PI staining based flow cytometry (reference value: 90.3%). The class given is functional. As to conditions: A-431, 48 h, read-out: Activity.

Regarding `COc1cc2ncnc(Nc3cccc(Cl)c3F)c2cc1OC(=O)N1CCN(C)C[C@H]1C` [AZD-3759], the Activity is recorded as 2.65% with NCI-H1975 [1]; 12.8% in the experiment with HCC827 [2]; 6.11% in the experiment on HCC827 [4]; 5.39% with NCI-H1975 [6]; 2.77% in the experiment on HCC827 [8]; 6.05% in the experiment on NCI-H3255 [10]. The Activity was found to be 8.51% in the experiment on NCI-H3255 [13]; 9.95% with NCI-H1975 [15]; 1.71% in the experiment on NCI-H3255 [16]; 2.88% in the experiment with A-431 [17]; 7.35% in the experiment on A-431 [19]; 1.17% in the experiment with A-431 [20]. For the same compound, the concentration for half-maximal inhibition (IC50) with NCI-H1975 [3] stood at 24.2 µM; with A-431 [9], 3.5 µM; in the experiment on HCC827 [12], 30 nM; in the experiment on NCI-H3255 [14], 90 nM; in the experiment with BEAS-2B it was 18.7 µM; with PC-9 it was 50 nM. The viability at 1 µM is 78.4% in the experiment with HCC827 [5], 83.7% with NCI-H3255 [7], 82% with NCI-H1975 [11] and 88.6% with A-431 [21]. Besides, the result in the experiment with NCI-H1975 [18] was inactive.
